Rows were chosen to be rich in hits. Some 1.3% of all compounds tested hit in one or more screens of this group.
GRK2 inh = inhibitors of human GRK2 displacing RNA aptamer | P25098 | bead flow cytometry, FAM-aptamer displacement from GRK2 | inhibition of aptamer binding, % at 10 µM | 0.59% of 330,000 active | AID 488847;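 active = inhibition of aptamer binding above 40%, roughly 3 SD of noise, on plates passing a quality check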;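 note: median bead fluorescence of bound FAM aptamer so fluorescent compounds give negative values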
VLA-4 inh = inhibition in a human VLA-4 binding assay; P13612; VLA-4 expressing cells, ligand binding flow cytometry; inhibition, % (about 7 µM as worked out from the volumes in the protocol); 0.2% of 330,000 active; in the data active = inhibition above about 50%
procasp3 activ = activates human procaspase-3. P42574. recombinant procaspase-3 D3A, Ac-DEVD-pNA absorbance 405 nm. activation, % at 8.5 µM. 0.11% of 330,000 active;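 active = activation above the mean of all tested compounds plus 3 SD, cut at about 21% in these data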;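 note: 0% = DMSO alone and 100% = DMSO wells spiked with extra 5 µM PC-3 D3A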
Target sequence (P42574 whole entry D9A/D28A/D175A): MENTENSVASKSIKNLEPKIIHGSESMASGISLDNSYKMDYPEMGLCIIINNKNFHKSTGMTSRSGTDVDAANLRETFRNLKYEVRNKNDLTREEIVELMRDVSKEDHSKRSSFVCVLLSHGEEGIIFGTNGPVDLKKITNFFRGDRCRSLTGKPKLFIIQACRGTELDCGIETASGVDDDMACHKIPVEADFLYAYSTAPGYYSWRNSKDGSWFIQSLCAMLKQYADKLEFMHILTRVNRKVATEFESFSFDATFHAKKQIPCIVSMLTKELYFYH
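Assay system: Autoprocessing-dead procaspase-3 D3A mutant enzyme; also added: Ac-DEVD-pNA; doses: one concentration, 8.5 µM nominal, 0.8% DMSO; times: 1 h compound preincubation, 2 h substrate hydrolysis at 25 °C; technique: 405 nm absorbance of p-nitroaniline, reads at 0 and 120 min; measure: % activation between DMSO and enzyme-spiked controls; repeats: single replicate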
JMJD2C inh = inhibitors of human GASC-1 (JMJD2C) demethylase | Q9H3R0 | GST-JMJD2C(1-420) H3K9me3 demethylation, DELFIA europium | inhibition, % at 2.35 µM | 0.069% of 330,000 active | AID 2099;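 active = more than half of a compound's replicate wells show inhibition beyond 50%, single wells judged on their own value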;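 note: signal counts dimethyl H3K9 product captured on neutravidin plate; 0% = median of DMSO wells and 100% = 0.3 times that DMSO median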
procasp7 counter = counter-screen: procaspase-7 (human) activation. P55210. recombinant procaspase-7, Ac-DEVD-pNA absorbance 405 nm; D23A/D198A/D206A triple mutant, cannot self-cleave; scale: DMSO 0, 5 µM enzyme 100. activation, % at 8.5 µM. 0.093% of 330,000 active;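 active = percent activation above the screen-wide mean plus 3 SD, cut at about 25% in these data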
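Assay system: Uncleavable procaspase-7 mutant enzyme; Input: 2 µM procaspase-7 mutant as dispensed; Also added: DEVD-pNA substrate; Medium: Zinc-free HEPES pH 7.4 with 300 mM NaCl, 0.01% Triton X-100; Timing: 1 h compound preincubation, 2 h substrate cleavage, 25 °C; Measured by: Epi-absorbance of released pNA at 405 nm, two timepoints.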
Lipid droplet = modulators of hepatic lipid droplet formation; AML12 mouse hepatocytes, oleate lipid droplets, BODIPY imaging; inhibition, % at 6.5 µM; 0.4% of 240,000 active; AID 1656;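 active = lipid droplet intensity inhibited by at least 50%, with more than 500 cells counted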
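Material – AML12 mouse liver cells · Also added – oleate loading, 100 µM · Compound dosing – 6.5 µM single-point dosing · Times – overnight treatment with compound plus oleate · Measured by – fluorescence imaging, 20x objective, two fields per well · Read-out – percent inhibition of filter-corrected integrated lipid droplet intensity per well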
Hep lipid conf = confirmation of inhibitors of hepatic lipid droplet formation; shares compounds with Lipid droplet; AML12 mouse hepatocytes, BODIPY lipid droplet imaging; droplets induced with 100 µM oleic acid; inhibition, % at 5.2 µM; 65% of 870 active;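 active = inhibition of lipid droplet metric at least 50%, with more than 300 cells in each of four replicates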;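 note: plate controls were DMSO with oleic acid for no effect and 5 µM Triacsin-C for full effect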
AML12 tox img = counter-screen for cytotoxicity in AML12 mouse hepatocytes; shares compounds with Lipid droplet; DAPI nuclear morphology cytotoxicity imaging; stronger effect = higher value; cells fed 100 µM oleate overnight; z-score at 5 µM; 3% of 870 active; AID 463200; in the data active = z-score above about 6.3;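 note: compound exposure lasted overnight at 37 °C before fixation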
AML12 tox conf = confirmation of cytotoxicity in AML12 mouse hepatocytes; shares compounds with Lipid droplet; AML12 mouse hepatocyte viability, ATP luminescence; cells loaded with 100 µM oleic acid; cytotoxicity, % at 50 µM; 530 tested, under 10 active; AID 463219;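 active = cytotoxicity above 50% in each of four replicates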;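 note: compound exposure lasted overnight at 37 °C before the ATP read; 0% = DMSO-treated cells and 100% = wells with no cells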
An asterisk follows results filed as active; nt = no result given.

SMILES	GRK2 inh	VLA-4 inh	procasp3 activ	JMJD2C inh	procasp7 counter	Lipid droplet	Hep lipid conf	AML12 tox img	others
CCOc1ccc(CCNC(=O)C2CC(=O)N(Cc3ccc(OC)cc3)C2)cc1OCC (stereo unspecified)	8	2	3	2	-8	57*	93*	-0.16	AML12 tox conf=16
O=C1CSC(c2cn(-c3ccccc3)nc2-c2ccccc2)N1Cc1ccco1 (stereo unspecified)	2	-6	-3	0	9	61*	87*	-1.1	AML12 tox conf=-21
Cc1c(CCC(=O)NCCCn2ccnc2)c(=O)oc2c(C)c3oc4c(c3cc12)CCCC4	2	0	5	155	-6	2	nt	nt
COc1cccc(N=Nc2c(C)[nH]n(-c3ccccc3)c2=O)c1	1	3	-4	10	2	51*	103*	-0.7	AML12 tox conf=12
COc1ccc(Cn2c(=O)sc3ccccc32)cc1	3	11	0	-3	-1	-19	nt	nt
O=C(COC(=O)CN1C(=O)NC2(CCCCC2)C1=O)Nc1cc(F)ccc1F	8	16	10	9	4	nt	nt	nt
CC(=O)c1ccc(NC(=O)CSc2nnc(-c3ccncc3)n2C2CC2)cc1	3	8	7	4	-7	nt	nt	nt
O=C(NC1CCCCC1)c1ccccc1NC(=S)NC(=O)C1CC1	0	1	-6	5	-3	-41	nt	nt
COc1ccc(C(C(=O)NC(C)(C)C)N(Cc2ccc(C)cc2)C(=O)CCC(=O)Nc2cc(C)on2)cc1 (stereo unspecified)	5	1	-3	4	-16	70*	106*	-0.58	AML12 tox conf=9
COc1ccc(NC(=O)CSc2nc3ccccc3nc2N2CCCCC2)cc1	0	-3	9	-1	9	73*	108*	-0.72	AML12 tox conf=1
Cc1ccc(S(=O)(=O)N2CCCN(C(=O)OC(C)(C)C)CC2)cc1	0	29	-4	-9	10	nt	nt	nt
CCOC(=O)C1=C(CC)Nc2ccccc2N/C1=N\S(=O)(=O)c1cccc(C(C)=O)c1	2	-2	3	8	2	nt	nt	nt
C/C(=N\Nc1nc(-c2ccccc2)cs1)c1cccs1	5	12	-12	0	-29	52*	96*	-1.2	AML12 tox conf=28
O=C(Nc1ccc(N2CCCC2)cc1)c1cccc(Cl)c1Cl	0	0	-5	-2	1	-2	nt	nt
CCN(CC)S(=O)(=O)c1cccc(N=NC2=C(O)CCCC2=O)c1	1	13	-2	1	-4	5	nt	nt
CS(=O)(=O)N(CC(=O)N1CCN(c2ccccc2F)CC1)C1CCCCC1	3	5	8	-2	-15	nt	nt	nt
CCn1c(SCC(=O)O)nc2sc3c(c2c1=O)CCC3	35	1	6	-20	-2	nt	nt	nt
CCOc1ccc(CCNC(=O)CS(=O)Cc2nc(-c3ccccc3C)oc2C)cc1OCC (stereo unspecified)	0	10	-1	-34	-2	61*	89*	-0.19	AML12 tox conf=13
CN1CCN(C(=O)c2cc3nc(-c4ccc(Cl)cc4)cc(C(F)(F)F)n3n2)CC1	1	-10	1	1	-9	nt	nt	nt
CCOc1ccc(CCNC(=O)CS(=O)Cc2nc(-c3ccc(C)cc3)oc2C)cc1OCC (stereo unspecified)	0	8	5	7	-6	46	nt	nt
Cc1c(NC(=O)C(C)OC(=O)c2ccc(NC(=O)CC#N)cc2)c(=O)n(-c2ccccc2)n1C (stereo unspecified)	0	8	0	8	-5	nt	nt	nt
COc1cccc(-c2sc3ccc(OC)cc3c2-c2ccc(OC)cc2F)c1	0	15	-3	8	7	nt	nt	nt
CCc1ccc(OCC(=O)N/N=C(\C)c2ccc(-n3ccnc3)cc2)cc1	0	8	8	9	8	55*	90*	0.11	AML12 tox conf=52
C[C@H]1CN(S(=O)(=O)c2ccc3c(c2)OCCO3)CCN1S(=O)(=O)c1c(F)cccc1F	2	3	5	nt	5	nt	nt	nt
CN(CC(=O)OCC(=O)NC1CCCC1)S(=O)(=O)c1ccc(Cl)cc1	0	7	2	-1	7	nt	nt	nt

Assay outcomes: PubChem, several laboratories
